Measured values from ChEMBL document CHEMBL2440094, “Thiazolidinone-peptide hybrids as dengue virus protease inhibitors with antiviral activity in cell culture” (J Med Chem, 2013).
pEC50: −log10 of the molar value. Activity calls are given as the source filed them. The calls are words filed in the database; no cut-off is given here.

System: dengue virus type 2
Test: Antiviral activity against Dengue virus 2 infected in human Huh-7 cells assessed as inhibition of viral replication after 48 hrs by luciferase reporter gene assay
Assay type: functional, organism-based
Settings: Huh-7, 48 h
In short: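 Huh-7 cells seeded 5000/well, incubated overnight at 37 °C, then given compound (1.56–50 μM final, 2-fold series in DMEM with 10% FCS). Dengue 2 renilla luciferase reporter virus (MOI 10) added 4 h later. After 48 h at 37 °C, cells lysed and renilla luminescence read with coelenterazine. At least four wells per concentration, expressed relative to DMSO control. EC50 by nonlinear regression.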

First: CCCC[C@H](NC(=O)[C@H](CCCCN)NC(=O)[C@H](CCCNC(=N)N)NC(=O)[C@H](Cc1ccccc1)N1C(=O)/C(=C/c2ccc(OC)c(OC)c2)SC1=S)C(N)=O
Second: CCCC[C@H](NC(=O)[C@H](CCCCN)NC(=O)[C@H](CCCNC(=N)N)NC(=O)c1ccc(/C=C2\SC(=S)N(c3ccc(OC)cc3)C2=O)cc1)C(N)=O
The pEC50 of the first is lower: less than 4.30 for the first, 4.37 for the second.

`CCCC[C@H](NC(=O)[C@H](CCCCN)NC(=O)[C@H](CCCNC(=N)N)NC(=O)/C=C1\SC(=S)N(Cc2ccc(OC)cc2)C1=O)C(N)=O` and `CCCC[C@H](NC(=O)[C@H](CCCCN)NC(=O)[C@H](CCCNC(=N)N)NC(=O)CC1SC(=S)N(Cc2ccc(OC)cc2)C1=O)C(N)=O` (stereo not given in full) are within 0.2 log units of each other in pEC50: 4.59 for the first, 4.52 for the second.

`CCCC[C@H](NC(=O)[C@H](CCCCN)NC(=O)[C@H](CCCNC(=N)N)NC(=O)c1cccc(/C=C2\SC(=O)N(C3CCCC3)C2=O)c1)C(N)=O` and `CCCC[C@H](NC(=O)[C@H](CCCCN)NC(=O)[C@H](CCCNC(=N)N)NC(=O)c1cccc(/C=C2\SC(=S)NC2=O)c1)C(N)=O` cannot be ordered by pEC50: 4.27 for the first, less than 4.30 for the second.

`CCCC[C@H](NC(=O)[C@H](CCCCN)NC(=O)[C@H](CCCNC(=N)N)NC(=O)c1ccc(/C=C2\SC(=S)N(CCO)C2=O)cc1)C(N)=O` and `CCCC[C@H](NC(=O)[C@H](CCCCN)NC(=O)[C@H](CCCNC(=N)N)NC(=O)c1ccc(/C=C2\SC(=O)N(CCO)C2=O)cc1)C(N)=O` cannot be ordered by pEC50: less than 4.30 for the first, less than 4.30 for the second.

With `CCCC[C@H](NC(=O)[C@H](CCCCN)NC(=O)[C@H](CCCNC(=N)N)NC(=O)c1ccc(/C=C2\SC(=S)N(c3ccc(Cl)cc3)C2=O)cc1)C(N)=O` the pEC50 was 4.45.

System: not listed separately
Test: Permeability of the compound by PAMPA
Assay type: ADME
Settings: read-out: permeability
In short: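 PAMPA with precoated trilayer lipid/oil/lipid membranes, donor wells holding 200 μM compound in PBS pH 7.4 (2% DMSO final), in triplicate. Incubated 5 h at room temperature. Donor and acceptor concentrations determined by UV plate reader or HPLC-UV against calibration curves. Pe and mass retention R calculated.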

First: CCCC[C@H](NC(=O)[C@H](CCCCN)NC(=O)[C@H](CCCNC(=N)N)NC(=O)c1ccc(/C=C2\SC(=S)N(c3ccc(OC)cc3)C2=O)cc1)C(N)=O
Second: CCCC[C@H](NC(=O)[C@H](CCCCN)NC(=O)[C@H](CCCNC(=N)N)NC(=O)c1ccc(/C=C2\SC(=S)N(c3ccc(Cl)cc3)C2=O)cc1)C(N)=O
The Papp of the first is 1.7-fold lower: 0.59 ×10⁻⁶ cm/s for the first, 1.02 ×10⁻⁶ cm/s for the second.

For `CCCC[C@H](NC(=O)[C@H](CCCCN)NC(=O)[C@H](CCCNC(=N)N)NC(=O)c1cccc(/C=C2\SC(=O)N(C3CCCC3)C2=O)c1)C(N)=O`, the Papp was 1.9 ×10⁻⁶ cm/s.

System: Huh-7
Test: Cytotoxicity against human HuH7 cells at <50 uM after 48 hrs by firefly reporter assay
Assay type: cell-based
Settings: huh-7, 48 h
In short: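 Uninfected Huh-7 cells stably expressing firefly luciferase, seeded 5000/well and incubated overnight at 37 °C. Compound added at 1.56–50 μM, plus 100, 200 and 400 μM, then incubated as for infected cells (further 48 h after the 4 h point). Firefly luminescence read with 70 μM luciferin and 2 mM ATP. Mean of three wells as percent of DMSO control.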

With `CCCC[C@H](NC(=O)[C@H](CCCCN)NC(=O)[C@H](CCCNC(=N)N)NC(=O)/C=C1\SC(=S)N(Cc2ccc(OC)cc2)C1=O)C(N)=O` the Activity was “Non-toxic”.

System: West Nile virus
Test: Inhibition of West Nile virus NS2B-NS3 protease expressed in Escherichia coli BL 21 (DE3) using Abz-Gly-Leu-Lys-Arg-Gly-Gly-3-(NO2)Tyr as substrate at 50 uM after 15 mins
Settings: not given

Compared with `CCCC[C@H](NC(=O)[C@H](CCCCN)NC(=O)[C@H](CCCNC(=N)N)NC(=O)[C@H](Cc1ccccc1)N1C(=O)/C(=C/c2ccc(OC)c(OC)c2)SC1=S)C(N)=O`, `CCCC[C@H](NC(=O)[C@H](CCCCN)NC(=O)[C@H](CCCNC(=N)N)NC(=O)c1ccc(/C=C2\SC(=S)N(c3ccc(OC)cc3)C2=O)cc1)C(N)=O` is higher in inhibition: 25% for the first, 42.9% for the second.

First: CCCC[C@H](NC(=O)[C@H](CCCCN)NC(=O)[C@H](CCCNC(=N)N)NC(=O)/C=C1\SC(=S)N(Cc2ccc(OC)cc2)C1=O)C(N)=O
Second: CCCC[C@H](NC(=O)[C@H](CCCCN)NC(=O)[C@H](CCCNC(=N)N)NC(=O)c1ccc(/C=C2\SC(=S)N(CCO)C2=O)cc1)C(N)=O
The inhibition of the first is lower: 15.3% for the first, 28.4% for the second.

Going from `CCCC[C@H](NC(=O)[C@H](CCCCN)NC(=O)[C@H](CCCNC(=N)N)NC(=O)c1cccc(/C=C2\SC(=O)N(C3CCCC3)C2=O)c1)C(N)=O` to `CCCC[C@H](NC(=O)[C@H](CCCCN)NC(=O)[C@H](CCCNC(=N)N)NC(=O)c1cccc(/C=C2\SC(=S)NC2=O)c1)C(N)=O`, the inhibition falls from 52.9% to 34.6%.

Compared with `CCCC[C@H](NC(=O)[C@H](CCCCN)NC(=O)[C@H](CCCNC(=N)N)NC(=O)c1ccc(/C=C2\SC(=O)N(CCO)C2=O)cc1)C(N)=O`, `CCCC[C@H](NC(=O)[C@H](CCCCN)NC(=O)[C@H](CCCNC(=N)N)NC(=O)c1ccc(/C=C2\SC(=S)N(c3ccc(Cl)cc3)C2=O)cc1)C(N)=O` is higher in inhibition: 26.5% for the first, 53.6% for the second.

For `CCCC[C@H](NC(=O)[C@H](CCCCN)NC(=O)[C@H](CCCNC(=N)N)NC(=O)CC1SC(=S)N(Cc2ccc(OC)cc2)C1=O)C(N)=O` (stereo not given in full), the inhibition was “inactive”.

System: Dengue virus
Test: Inhibition of Dengue virus NS2B-NS3 protease expressed in Escherichia coli BL 21 (DE3) using Abz-Nle-Lys-Arg-Arg-Ser-3-(NO2)Tyr as substrate at 50 uM after 15 mins
Settings: not given

Compared with `CCCC[C@H](NC(=O)[C@H](CCCCN)NC(=O)[C@H](CCCNC(=N)N)NC(=O)[C@H](Cc1ccccc1)N1C(=O)/C(=C/c2ccc(OC)c(OC)c2)SC1=S)C(N)=O`, `CCCC[C@H](NC(=O)[C@H](CCCCN)NC(=O)[C@H](CCCNC(=N)N)NC(=O)c1ccc(/C=C2\SC(=S)N(c3ccc(OC)cc3)C2=O)cc1)C(N)=O` is higher in inhibition: 60.8% for the first, 92.5% for the second.

First: CCCC[C@H](NC(=O)[C@H](CCCCN)NC(=O)[C@H](CCCNC(=N)N)NC(=O)/C=C1\SC(=S)N(Cc2ccc(OC)cc2)C1=O)C(N)=O
Second: CCCC[C@H](NC(=O)[C@H](CCCCN)NC(=O)[C@H](CCCNC(=N)N)NC(=O)CC1SC(=S)N(Cc2ccc(OC)cc2)C1=O)C(N)=O (stereo not given in full)
The inhibition of the first is higher: 40.9% for the first, 23% for the second.

Compared with `CCCC[C@H](NC(=O)[C@H](CCCCN)NC(=O)[C@H](CCCNC(=N)N)NC(=O)c1cccc(/C=C2\SC(=O)N(C3CCCC3)C2=O)c1)C(N)=O`, `CCCC[C@H](NC(=O)[C@H](CCCCN)NC(=O)[C@H](CCCNC(=N)N)NC(=O)c1cccc(/C=C2\SC(=S)NC2=O)c1)C(N)=O` is lower in inhibition: 92.4% for the first, 75.2% for the second.

Going from `CCCC[C@H](NC(=O)[C@H](CCCCN)NC(=O)[C@H](CCCNC(=N)N)NC(=O)c1ccc(/C=C2\SC(=S)N(CCO)C2=O)cc1)C(N)=O` to `CCCC[C@H](NC(=O)[C@H](CCCCN)NC(=O)[C@H](CCCNC(=N)N)NC(=O)c1ccc(/C=C2\SC(=O)N(CCO)C2=O)cc1)C(N)=O`, the inhibition rises from 90.3% to 95.9%.

Work on `CCCC[C@H](NC(=O)[C@H](CCCCN)NC(=O)[C@H](CCCNC(=N)N)NC(=O)c1ccc(/C=C2\SC(=S)N(c3ccc(Cl)cc3)C2=O)cc1)C(N)=O` yielded an inhibition of 96.7%.

Biological target: Prothrombin (Homo sapiens) (UniProt P00734)
Test: Inhibition of thrombin (unknown origin) using Boc-Val-Pro-Arg-AMC as substrate at 25 uM after 10 mins by continuous fluorimetric assay
Settings: not given
In short: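 Thrombin (10 nM) preincubated 15 min with inhibitor (25 μM final) in 50 mM Tris-HCl pH 7.5, 150 mM NaCl, 0.05% Tween 20. Boc-Val-Pro-Arg-AMC then added to 50 μM (Km 16 μM). Fluorescence (ex 355 nm, em 460 nm) followed for 10 min as slope. Triplicate; percent inhibition versus no-inhibitor control.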

Compared with `CCCC[C@H](NC(=O)[C@H](CCCCN)NC(=O)[C@H](CCCNC(=N)N)NC(=O)[C@H](Cc1ccccc1)N1C(=O)/C(=C/c2ccc(OC)c(OC)c2)SC1=S)C(N)=O`, `CCCC[C@H](NC(=O)[C@H](CCCCN)NC(=O)[C@H](CCCNC(=N)N)NC(=O)c1ccc(/C=C2\SC(=S)N(c3ccc(OC)cc3)C2=O)cc1)C(N)=O` is lower in inhibition: 18.9% for the first, 8.5% for the second.

Going from `CCCC[C@H](NC(=O)[C@H](CCCCN)NC(=O)[C@H](CCCNC(=N)N)NC(=O)/C=C1\SC(=S)N(Cc2ccc(OC)cc2)C1=O)C(N)=O` to `CCCC[C@H](NC(=O)[C@H](CCCCN)NC(=O)[C@H](CCCNC(=N)N)NC(=O)CC1SC(=S)N(Cc2ccc(OC)cc2)C1=O)C(N)=O` (stereo not given in full), the inhibition rises from 24.7% to 76.8%.

Going from `CCCC[C@H](NC(=O)[C@H](CCCCN)NC(=O)[C@H](CCCNC(=N)N)NC(=O)c1cccc(/C=C2\SC(=O)N(C3CCCC3)C2=O)c1)C(N)=O` to `CCCC[C@H](NC(=O)[C@H](CCCCN)NC(=O)[C@H](CCCNC(=N)N)NC(=O)c1cccc(/C=C2\SC(=S)NC2=O)c1)C(N)=O`, the inhibition rises from 13% to 17.6%.

First: CCCC[C@H](NC(=O)[C@H](CCCCN)NC(=O)[C@H](CCCNC(=N)N)NC(=O)c1ccc(/C=C2\SC(=S)N(CCO)C2=O)cc1)C(N)=O
Second: CCCC[C@H](NC(=O)[C@H](CCCCN)NC(=O)[C@H](CCCNC(=N)N)NC(=O)c1ccc(/C=C2\SC(=O)N(CCO)C2=O)cc1)C(N)=O
The inhibition of the first is higher: 12.9% for the first, 11.8% for the second.

In the case of `CCCC[C@H](NC(=O)[C@H](CCCCN)NC(=O)[C@H](CCCNC(=N)N)NC(=O)c1ccc(/C=C2\SC(=S)N(c3ccc(Cl)cc3)C2=O)cc1)C(N)=O`, the inhibition was 11.1%.
